Broadly, the IC50 is the concentration at which inhibition is half-maximal.

Some results are limits rather than exact numbers.

The target in one assay is Histone deacetylase 2 (Homo sapiens, UniProt Q92769). The experiment in a line: Inhibition of recombinant human HDAC2 using fluorogenic substrate by fluorescence microplate reader assay. The essentials:
(§1)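 Recombinant human HDAC isoforms were tested at 9 inhibitor dilutions in commercial fluorogenic enzyme kits, per the manufacturer's protocol. For class IIa enzymes, deacetylation of a TFA-lysine substrate lets trypsin release a fluorophore, read on a microplate reader. IC50 came from a nonlinear fit of % HDAC activity inhibition against compound concentration.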

In another assay the target is Histone deacetylase 9 (Homo sapiens, UniProt Q9UKV0). The experiment in a line: Inhibition of recombinant human HDAC9 using fluorogenic substrate by fluorescence microplate reader assay. In a few lines: as §1
For the next assay, the target named is T1, Histone deacetylase 8 (Homo sapiens, UniProt Q9BY41).
T1 sequence (Q9BY41 whole entry): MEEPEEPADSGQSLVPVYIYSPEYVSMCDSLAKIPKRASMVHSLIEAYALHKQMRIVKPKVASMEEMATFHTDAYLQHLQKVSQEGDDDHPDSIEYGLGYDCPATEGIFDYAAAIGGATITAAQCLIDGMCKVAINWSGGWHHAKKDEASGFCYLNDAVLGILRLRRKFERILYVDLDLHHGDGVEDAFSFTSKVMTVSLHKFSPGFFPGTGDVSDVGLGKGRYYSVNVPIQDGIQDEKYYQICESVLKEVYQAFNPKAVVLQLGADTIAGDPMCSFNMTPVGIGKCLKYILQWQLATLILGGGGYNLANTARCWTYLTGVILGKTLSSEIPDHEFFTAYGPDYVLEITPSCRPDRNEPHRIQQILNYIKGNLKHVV
The experiment in a line: Inhibition of recombinant human HDAC8 using fluorogenic substrate by fluorescence microplate reader assay. In a few lines:
as §1

The next assay has as its target Histone deacetylase 1 (Homo sapiens, UniProt Q13547). The experiment in a line: Inhibition of recombinant human HDAC1 using fluorogenic substrate by fluorescence microplate reader assay. The essentials:
as §1

In a further assay the target is Histone deacetylase 5 (Homo sapiens, UniProt Q9UQL6). The experiment in a line: Inhibition of recombinant human HDAC5 using fluorogenic substrate by fluorescence microplate reader assay. In a few lines:
as §1

In assay [1] the target is T2, Polyamine deacetylase HDAC10 (Homo sapiens, UniProt Q969S8).
T2 sequence (Q969S8 whole entry): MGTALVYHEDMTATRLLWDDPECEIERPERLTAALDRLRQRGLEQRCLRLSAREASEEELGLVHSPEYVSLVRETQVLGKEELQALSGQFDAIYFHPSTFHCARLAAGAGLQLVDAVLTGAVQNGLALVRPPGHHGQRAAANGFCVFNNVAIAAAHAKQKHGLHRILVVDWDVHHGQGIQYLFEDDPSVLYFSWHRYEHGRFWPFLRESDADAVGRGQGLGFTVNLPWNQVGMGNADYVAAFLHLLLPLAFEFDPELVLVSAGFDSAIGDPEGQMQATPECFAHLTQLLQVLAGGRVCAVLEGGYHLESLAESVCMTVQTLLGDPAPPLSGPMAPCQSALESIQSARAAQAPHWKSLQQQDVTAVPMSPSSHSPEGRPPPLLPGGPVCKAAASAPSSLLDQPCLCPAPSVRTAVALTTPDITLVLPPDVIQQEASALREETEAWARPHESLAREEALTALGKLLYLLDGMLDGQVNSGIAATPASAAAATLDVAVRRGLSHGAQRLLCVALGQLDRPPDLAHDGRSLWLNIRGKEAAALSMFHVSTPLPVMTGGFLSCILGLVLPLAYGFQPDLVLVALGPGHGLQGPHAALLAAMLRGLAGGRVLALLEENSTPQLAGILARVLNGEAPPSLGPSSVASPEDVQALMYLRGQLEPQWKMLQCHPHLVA
The experiment in a line: Inhibition of recombinant human HDAC10 using fluorogenic substrate by fluorescence microplate reader assay. The essentials: as §1

Assay [2] concerns the target Class 1 histone deacetylase (Homo sapiens, UniProt Q13547+O15379+Q92769+Q9BY41). The experiment in a line: Inhibition of HDAC class 1 in human HT-29 cells using Boc-Lys-Ac as substrate incubated for 3 hrs by microplate reader assay. In kind it is cell-based.
Assay [3] can be described thus: Inhibition of HDAC class 2a in human HT-29 cells using Boc-Lys-TFA as substrate incubated for 3 hrs by microplate reader assay. It counts as cell-based. Conditions: HT-29, 3 h.
Assay [4] can be described thus: Inhibition of HDAC class 2b in human HT-29 cells using Boc-Lys-Ac as substrate incubated for 3 hrs by microplate reader assay. In kind it is cell-based. Conditions: HT-29, 3 h.
Assay [5] addresses T3, Protein deacetylase HDAC6 (Homo sapiens, UniProt Q9UBN7).
T3 sequence (Q9UBN7 whole entry): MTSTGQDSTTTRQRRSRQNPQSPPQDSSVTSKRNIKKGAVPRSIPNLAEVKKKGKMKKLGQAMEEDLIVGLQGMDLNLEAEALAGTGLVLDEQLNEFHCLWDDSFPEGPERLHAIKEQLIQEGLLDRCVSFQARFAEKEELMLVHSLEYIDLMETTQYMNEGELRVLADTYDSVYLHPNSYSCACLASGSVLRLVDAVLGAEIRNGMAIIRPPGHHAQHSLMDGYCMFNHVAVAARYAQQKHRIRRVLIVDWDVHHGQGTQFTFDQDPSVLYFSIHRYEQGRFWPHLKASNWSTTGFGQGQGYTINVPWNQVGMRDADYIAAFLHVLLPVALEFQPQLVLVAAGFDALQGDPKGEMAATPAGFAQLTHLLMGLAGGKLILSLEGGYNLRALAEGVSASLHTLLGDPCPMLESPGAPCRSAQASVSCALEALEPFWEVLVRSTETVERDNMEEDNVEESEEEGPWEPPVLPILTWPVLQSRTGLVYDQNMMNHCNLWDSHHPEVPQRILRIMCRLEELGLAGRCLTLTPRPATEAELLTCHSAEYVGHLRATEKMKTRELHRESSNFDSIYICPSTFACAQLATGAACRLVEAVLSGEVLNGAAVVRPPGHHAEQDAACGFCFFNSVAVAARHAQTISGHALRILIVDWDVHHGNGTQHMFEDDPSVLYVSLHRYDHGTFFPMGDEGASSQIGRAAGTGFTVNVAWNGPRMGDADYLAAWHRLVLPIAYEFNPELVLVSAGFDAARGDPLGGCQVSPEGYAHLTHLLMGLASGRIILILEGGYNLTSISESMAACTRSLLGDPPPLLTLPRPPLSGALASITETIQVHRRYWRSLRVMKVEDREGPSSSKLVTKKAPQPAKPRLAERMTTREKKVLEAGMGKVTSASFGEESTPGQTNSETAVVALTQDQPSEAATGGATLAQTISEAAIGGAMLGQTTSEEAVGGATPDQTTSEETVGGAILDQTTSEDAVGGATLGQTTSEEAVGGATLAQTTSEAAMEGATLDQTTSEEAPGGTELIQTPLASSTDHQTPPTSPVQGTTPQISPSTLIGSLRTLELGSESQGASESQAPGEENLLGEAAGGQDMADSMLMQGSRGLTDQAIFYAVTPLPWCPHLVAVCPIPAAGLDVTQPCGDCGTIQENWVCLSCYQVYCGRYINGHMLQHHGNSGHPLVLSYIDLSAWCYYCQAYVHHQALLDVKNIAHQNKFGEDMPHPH
The experiment in a line: Inhibition of recombinant human HDAC6 using fluorogenic substrate by fluorescence microplate reader assay. In a few lines:
as §1

The target of a further assay is Histone deacetylase 4 (Homo sapiens, UniProt P56524). The experiment in a line: Inhibition of recombinant human HDAC4 using fluorogenic substrate by fluorescence microplate reader assay. The essentials:
as §1

Another assay concerns the target Histone deacetylase 3 (Homo sapiens, UniProt O15379). The experiment in a line: Inhibition of recombinant human HDAC3 using fluorogenic substrate by fluorescence microplate reader assay. In a few lines:
as §1

Another assay has as its target T4, Histone deacetylase 11 (Homo sapiens, UniProt Q96DB2).
T4 sequence (Q96DB2 whole entry): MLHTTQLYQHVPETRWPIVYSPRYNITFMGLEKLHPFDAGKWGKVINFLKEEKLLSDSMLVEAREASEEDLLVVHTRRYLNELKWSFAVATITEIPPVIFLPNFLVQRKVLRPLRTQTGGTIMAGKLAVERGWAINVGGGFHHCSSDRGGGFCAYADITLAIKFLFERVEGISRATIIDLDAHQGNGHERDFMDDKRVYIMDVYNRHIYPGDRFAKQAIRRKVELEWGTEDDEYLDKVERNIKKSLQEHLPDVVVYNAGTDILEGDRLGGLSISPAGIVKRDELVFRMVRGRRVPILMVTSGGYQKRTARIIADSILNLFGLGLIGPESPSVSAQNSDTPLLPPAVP
The experiment in a line: Inhibition of recombinant human HDAC11 using fluorogenic substrate by fluorescence microplate reader assay. The essentials: as §1

Sequence of Histone deacetylase 3 (O15379 whole entry): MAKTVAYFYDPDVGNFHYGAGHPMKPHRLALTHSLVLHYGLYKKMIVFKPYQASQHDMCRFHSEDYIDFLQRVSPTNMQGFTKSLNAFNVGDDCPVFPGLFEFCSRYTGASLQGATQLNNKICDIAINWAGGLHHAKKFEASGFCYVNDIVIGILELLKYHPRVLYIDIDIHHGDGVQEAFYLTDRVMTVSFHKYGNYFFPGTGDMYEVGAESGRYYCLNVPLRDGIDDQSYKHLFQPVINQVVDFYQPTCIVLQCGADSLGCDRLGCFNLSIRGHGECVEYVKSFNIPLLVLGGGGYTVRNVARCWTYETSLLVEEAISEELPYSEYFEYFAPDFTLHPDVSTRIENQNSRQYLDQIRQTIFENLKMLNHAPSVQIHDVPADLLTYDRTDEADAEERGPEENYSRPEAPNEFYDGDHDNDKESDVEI
Sequence of Histone deacetylase 1 (Q13547 whole entry): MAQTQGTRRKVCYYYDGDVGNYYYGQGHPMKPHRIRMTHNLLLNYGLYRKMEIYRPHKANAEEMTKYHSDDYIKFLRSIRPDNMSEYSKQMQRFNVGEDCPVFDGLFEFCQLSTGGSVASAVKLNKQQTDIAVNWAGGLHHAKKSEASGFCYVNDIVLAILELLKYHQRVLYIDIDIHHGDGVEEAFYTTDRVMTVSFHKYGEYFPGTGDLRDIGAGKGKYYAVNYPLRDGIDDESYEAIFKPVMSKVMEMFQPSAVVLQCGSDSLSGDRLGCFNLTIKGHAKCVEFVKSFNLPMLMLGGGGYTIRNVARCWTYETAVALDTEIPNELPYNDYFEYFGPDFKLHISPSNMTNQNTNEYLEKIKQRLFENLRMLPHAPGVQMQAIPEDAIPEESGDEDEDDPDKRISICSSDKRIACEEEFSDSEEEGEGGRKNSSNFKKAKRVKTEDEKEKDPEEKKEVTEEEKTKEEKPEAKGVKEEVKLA
Sequence of Histone deacetylase 9 (Q9UKV0 whole entry): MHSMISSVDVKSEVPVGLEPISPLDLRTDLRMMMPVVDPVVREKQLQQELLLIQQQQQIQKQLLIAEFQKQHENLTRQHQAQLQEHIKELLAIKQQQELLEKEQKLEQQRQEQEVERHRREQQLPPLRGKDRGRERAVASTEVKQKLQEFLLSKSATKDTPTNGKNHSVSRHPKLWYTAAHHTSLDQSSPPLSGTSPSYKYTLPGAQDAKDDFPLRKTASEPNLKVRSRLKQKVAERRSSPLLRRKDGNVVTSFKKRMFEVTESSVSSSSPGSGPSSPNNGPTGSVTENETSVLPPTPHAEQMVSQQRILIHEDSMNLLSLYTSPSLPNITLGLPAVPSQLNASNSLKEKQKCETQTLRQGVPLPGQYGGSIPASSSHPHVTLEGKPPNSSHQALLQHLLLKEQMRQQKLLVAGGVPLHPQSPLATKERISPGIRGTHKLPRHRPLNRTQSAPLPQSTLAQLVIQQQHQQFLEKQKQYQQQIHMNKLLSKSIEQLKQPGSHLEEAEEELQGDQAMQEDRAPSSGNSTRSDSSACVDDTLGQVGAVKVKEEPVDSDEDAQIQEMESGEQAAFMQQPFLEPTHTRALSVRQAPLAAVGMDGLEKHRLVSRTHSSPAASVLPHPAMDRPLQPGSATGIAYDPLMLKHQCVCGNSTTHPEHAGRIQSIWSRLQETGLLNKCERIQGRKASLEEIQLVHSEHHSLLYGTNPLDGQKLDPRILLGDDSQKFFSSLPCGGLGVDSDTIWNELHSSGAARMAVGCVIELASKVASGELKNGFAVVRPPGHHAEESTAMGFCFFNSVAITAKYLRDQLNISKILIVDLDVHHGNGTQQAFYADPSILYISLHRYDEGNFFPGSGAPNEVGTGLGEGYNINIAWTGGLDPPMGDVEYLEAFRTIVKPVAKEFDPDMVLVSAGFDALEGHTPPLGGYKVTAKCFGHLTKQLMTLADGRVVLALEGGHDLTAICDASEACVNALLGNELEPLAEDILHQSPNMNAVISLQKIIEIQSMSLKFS
Sequence of Histone deacetylase 2 (Q92769 whole entry, canonical isoform): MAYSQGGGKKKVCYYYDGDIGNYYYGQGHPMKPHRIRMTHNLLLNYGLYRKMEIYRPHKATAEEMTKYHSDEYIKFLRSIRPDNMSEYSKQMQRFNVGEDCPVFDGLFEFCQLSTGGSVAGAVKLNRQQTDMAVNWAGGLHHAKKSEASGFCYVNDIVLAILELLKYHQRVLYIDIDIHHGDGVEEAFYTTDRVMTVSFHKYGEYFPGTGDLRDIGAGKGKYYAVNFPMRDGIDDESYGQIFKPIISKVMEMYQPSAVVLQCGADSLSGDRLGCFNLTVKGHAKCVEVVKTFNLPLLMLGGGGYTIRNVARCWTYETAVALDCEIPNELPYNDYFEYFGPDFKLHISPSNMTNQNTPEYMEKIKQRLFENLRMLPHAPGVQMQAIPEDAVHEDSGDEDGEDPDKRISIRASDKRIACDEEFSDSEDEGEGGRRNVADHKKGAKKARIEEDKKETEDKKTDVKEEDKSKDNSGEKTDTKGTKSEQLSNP
Sequence of Histone deacetylase 4 (P56524 whole entry): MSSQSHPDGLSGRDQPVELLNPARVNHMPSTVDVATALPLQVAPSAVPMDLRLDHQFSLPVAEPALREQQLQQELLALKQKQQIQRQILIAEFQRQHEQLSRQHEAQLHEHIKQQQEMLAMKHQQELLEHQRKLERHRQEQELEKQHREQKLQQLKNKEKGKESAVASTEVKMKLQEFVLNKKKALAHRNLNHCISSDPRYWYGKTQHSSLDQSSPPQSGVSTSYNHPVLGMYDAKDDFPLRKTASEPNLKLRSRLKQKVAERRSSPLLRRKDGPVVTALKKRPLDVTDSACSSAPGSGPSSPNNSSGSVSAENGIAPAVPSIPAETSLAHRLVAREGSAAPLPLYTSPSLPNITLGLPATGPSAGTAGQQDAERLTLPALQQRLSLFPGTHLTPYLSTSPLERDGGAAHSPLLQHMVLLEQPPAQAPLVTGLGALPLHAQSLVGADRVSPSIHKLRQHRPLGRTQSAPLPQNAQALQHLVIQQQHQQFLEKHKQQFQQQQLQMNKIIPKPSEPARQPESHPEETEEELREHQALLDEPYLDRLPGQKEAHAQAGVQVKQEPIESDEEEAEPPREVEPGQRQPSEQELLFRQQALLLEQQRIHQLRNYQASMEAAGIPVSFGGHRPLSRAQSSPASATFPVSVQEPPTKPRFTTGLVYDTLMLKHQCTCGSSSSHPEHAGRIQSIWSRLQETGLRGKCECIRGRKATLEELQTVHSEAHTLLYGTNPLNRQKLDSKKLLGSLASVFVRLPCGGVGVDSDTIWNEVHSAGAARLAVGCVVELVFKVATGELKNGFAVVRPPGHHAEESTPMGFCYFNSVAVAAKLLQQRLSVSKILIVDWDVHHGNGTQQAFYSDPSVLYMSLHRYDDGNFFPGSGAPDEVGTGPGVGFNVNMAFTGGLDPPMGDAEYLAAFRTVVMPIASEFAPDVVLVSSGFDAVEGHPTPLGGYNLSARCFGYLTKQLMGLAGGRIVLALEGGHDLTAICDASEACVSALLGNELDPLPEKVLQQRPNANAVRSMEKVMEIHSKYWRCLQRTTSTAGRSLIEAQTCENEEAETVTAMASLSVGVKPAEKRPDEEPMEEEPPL
Sequence of Histone deacetylase 5 (Q9UQL6 whole entry): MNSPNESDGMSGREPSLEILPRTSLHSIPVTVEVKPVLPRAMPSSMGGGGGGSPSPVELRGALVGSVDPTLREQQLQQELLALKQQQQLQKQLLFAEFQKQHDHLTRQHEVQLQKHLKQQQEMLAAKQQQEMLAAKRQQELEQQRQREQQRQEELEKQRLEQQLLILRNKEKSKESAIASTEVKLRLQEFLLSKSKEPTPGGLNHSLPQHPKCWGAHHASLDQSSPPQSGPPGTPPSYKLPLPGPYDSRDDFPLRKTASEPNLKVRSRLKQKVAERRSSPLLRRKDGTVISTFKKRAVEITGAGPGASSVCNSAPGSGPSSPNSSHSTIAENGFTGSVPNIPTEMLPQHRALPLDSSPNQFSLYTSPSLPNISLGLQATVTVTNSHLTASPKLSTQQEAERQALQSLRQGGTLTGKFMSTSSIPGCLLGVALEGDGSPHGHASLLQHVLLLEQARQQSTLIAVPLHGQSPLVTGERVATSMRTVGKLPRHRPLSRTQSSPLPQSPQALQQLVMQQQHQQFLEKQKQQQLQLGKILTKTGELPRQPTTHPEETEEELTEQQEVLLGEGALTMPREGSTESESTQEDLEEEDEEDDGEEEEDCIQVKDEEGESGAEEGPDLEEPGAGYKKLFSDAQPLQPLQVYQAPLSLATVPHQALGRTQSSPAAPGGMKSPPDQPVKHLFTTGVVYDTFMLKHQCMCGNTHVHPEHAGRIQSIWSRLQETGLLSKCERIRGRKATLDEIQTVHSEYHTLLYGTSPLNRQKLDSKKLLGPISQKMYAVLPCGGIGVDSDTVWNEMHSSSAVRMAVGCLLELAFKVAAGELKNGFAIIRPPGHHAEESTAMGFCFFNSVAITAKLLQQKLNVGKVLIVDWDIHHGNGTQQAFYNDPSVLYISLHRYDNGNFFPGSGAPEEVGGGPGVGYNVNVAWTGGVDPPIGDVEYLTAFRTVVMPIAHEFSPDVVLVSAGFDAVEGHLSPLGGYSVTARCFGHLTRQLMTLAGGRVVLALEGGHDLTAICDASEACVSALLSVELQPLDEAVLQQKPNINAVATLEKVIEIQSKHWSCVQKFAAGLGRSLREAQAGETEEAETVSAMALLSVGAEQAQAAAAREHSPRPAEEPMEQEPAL

Regarding `C[C@H](CN(C)Cc1ccccc1)NC(=O)c1ccc(-c2noc(C(F)(F)F)n2)cc1`, the IC50 on Histone deacetylase 2 was more than 600 nM; at Histone deacetylase 9, 0.9 nM; on Histone deacetylase 8 it was more than 600 nM; on Histone deacetylase 1, more than 600 nM; at Histone deacetylase 5, 1.2 nM; in [1], more than 600 nM. For the same molecule, the IC50 in assay [2] is more than 15000 nM; in [3], 46 nM; in assay [4] it was more than 15000 nM; in assay [5], more than 600 nM; on Histone deacetylase 4, 0.08 nM; at Histone deacetylase 3 it was more than 600 nM. Moreover, on Histone deacetylase 11, the IC50 is more than 600 nM.

Regarding `CC(C)(CNC(=O)c1ccc(-c2noc(C(F)(F)F)n2)cc1)c1coc(-c2ccccc2)n1`, the IC50 in [2] is more than 15000 nM; in [3], more than 5000 nM; in assay [4], more than 15000 nM.

For `C[C@H](CN(C)Cc1ccccc1)NC(=O)c1ccc(-c2noc(C(F)(F)Cl)n2)cc1`, the 50% inhibitory concentration (IC50) in assay [2], in assay [3] and in assay [4] was more than 2000 nM each time.

As for `C[C@H](CN(C)Cc1ccc(F)cc1)NC(=O)c1ccc(-c2noc(C(F)(F)F)n2)cc1`, the IC50 is more than 15000 nM in assay [2], 59 nM in [3] and more than 15000 nM in assay [4].

As to `C[C@@H](NC(=O)c1ccc(-c2noc(C(F)(F)F)n2)cc1)C(=O)NCc1ccccc1`, the concentration for half-maximal inhibition (IC50) in assay [2] was more than 15000 nM; in assay [3], 953 nM; in [4] it was more than 15000 nM.

For `COC[C@@H](NC(=O)c1ccc(-c2noc(C(F)(F)F)n2)cc1)C(=O)NCc1ccc(F)cc1`, the results for the 50% inhibitory concentration (IC50) in [2], in assay [3] and in assay [4] were more than 15000 nM, 233 nM and more than 15000 nM, respectively.

Regarding `C[C@H](CN(C)Cc1ccccc1)NC(=O)c1ccc(-c2noc(C(F)(F)F)n2)nc1`, the values for the IC50 in assay [2], in assay [3] and in [4] were more than 50000 nM, 147 nM and more than 50000 nM, respectively.

Regarding `COC[C@@H](NC(=O)c1ccc(-c2noc(C(F)(F)F)n2)cc1)C(=O)NCc1ccccc1`, the IC50 in assay [2] was more than 15000 nM; in [3], 537 nM; in [4], more than 15000 nM.

On to `CN(Cc1ccccc1)C(=O)C(C)(C)CNC(=O)c1cccc(-c2noc(C(F)(F)F)n2)c1`, for which the half-inhibitory concentration (IC50) in assay [2], in assay [3] and in assay [4] was more than 50000 nM throughout.

As to `CC(C)(CNC(=O)c1ccc(-c2noc(C(F)(F)F)n2)cc1)C(=O)NCc1ccccc1`, the values for the IC50 in assay [2], in assay [3] and in [4] were more than 15000 nM, 768 nM and more than 15000 nM, respectively.

For the molecule `C[C@H](CN(C)Cc1ccccc1)NC(=O)c1cccc(-c2noc(C(F)(F)F)n2)c1`, the concentration for half-maximal inhibition (IC50) in [2], in assay [3] and in assay [4] was more than 50000 nM each time.

On to `COC[C@@H](NC(=O)c1ccc(-c2noc(C(F)(F)F)n2)nc1)C(=O)NCc1ccccc1`, for which the IC50 in [2] was more than 15000 nM; in assay [3], 1710 nM; in [4], more than 15000 nM.

With `CC(CN(C)Cc1ccccc1)NC(=O)c1ccc(-c2noc(C(F)(F)F)n2)cc1` (stereo unspecified), the IC50 in [2] is more than 50000 nM; in assay [3] it was 395 nM; in [4], more than 50000 nM.

`CN(Cc1ccccc1)C(=O)CCNC(=O)c1ccc(-c2noc(C(F)(F)F)n2)cc1`: the figures for the half-maximal inhibitory concentration (IC50) in assay [2], in assay [3] and in assay [4] were more than 15000 nM, 905 nM and more than 15000 nM, respectively.

For the molecule `CN(Cc1ccccc1)C(=O)C(C)(C)CNC(=O)c1ccc(-c2noc(C(F)(F)F)n2)cc1`, the results for the IC50 in assay [2], in assay [3] and in [4] were more than 15000 nM, 933 nM and more than 15000 nM, respectively.

In the case of `CN(Cc1ccccc1)C(=O)CCNC(=O)c1cccc(-c2noc(C(F)(F)F)n2)c1`, the IC50 in assay [2], in assay [3] and in assay [4] was more than 50000 nM each time.

As to `C[C@H](CN(C)Cc1ccccc1)NC(=O)c1ccc(-c2noc(C(F)(F)Br)n2)cc1`, the half-maximal inhibitory concentration (IC50) in assay [2], in assay [3] and in assay [4] was more than 5000 nM in each case.
